Among the data in ChEMBL document CHEMBL1909539, “Reappraising the structures and distribution of metabolites from black aspergilli containing uncommon 2-benzyl-4H-pyran-4-one and 2-benzylpyridin-4(1H)-one systems” (J Nat Prod, 2011) are inhibition and Activity values, retold here.

What all share (type): functional, organism-based
Experiment [1] deals with Escherichia coli. Put plainly: Antibacterial activity against Escherichia coli ATCC 10798 at 100 ug/ml after 24 hrs. The method in brief:
(§1)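 Broth growth assay in 96-well plates with test compounds added from DMSO stocks (final DMSO 1%). OD600 was read after brief orbital shaking, then again after 24 h incubation at 37 °C in a humidified incubator. Activity was taken as the change in OD600 between the two readings.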

Experiment [2] relates to Acinetobacter baumannii. The experiment is described as follows: Antibacterial activity against Acinetobacter baumannii ATCC 19606 at 100 ug/ml after 24 hrs. The note with it: ATCC 19606 = CIP 70.34 = JCM 6841. An outline of the steps:
as §1

Experiment [3] relates to Staphylococcus aureus. The experiment is described as follows: Antibacterial activity against Staphylococcus aureus ATCC 25293 at 100 ug/ml after 24 hrs. An outline of the steps: as §1
The test system of experiment [4] is Acinetobacter baumannii. Put plainly: Antibacterial activity against Acinetobacter baumannii ATCC BAA-1605 at 100 ug/ml after 24 hrs. An outline of the steps: as §1
The test system of experiment [5] is Staphylococcus epidermidis. Put plainly: Antibacterial activity against Staphylococcus epidermidis ATCC 12228 at 100 ug/ml after 24 hrs. An outline of the steps: as §1
The test system of experiment [6] is Staphylococcus aureus. Put plainly: Antibacterial activity against Staphylococcus aureus ATCC 700787 at 100 ug/ml after 24 hrs. An outline of the steps: as §1
The test system of a further experiment is Enterobacter cloacae. Put plainly: Antibacterial activity against Enterobacter cloacae ATCC 13047 at 100 ug/ml after 24 hrs. An outline of the steps:
as §1

Experiment [7] deals with Klebsiella pneumoniae. Put plainly: Antibacterial activity against Klebsiella pneumoniae ATCC 51503 at 100 ug/ml after 24 hrs. An outline of the steps: as §1
For experiment [8], the system named is Escherichia coli. The experiment is described as follows: Antibacterial activity against Escherichia coli ATCC 11775 at 100 ug/ml after 24 hrs. An outline of the steps:
as §1

In the next experiment the test system is Pseudomonas aeruginosa. The experiment is described as follows: Antibacterial activity against Pseudomonas aeruginosa ATCC 10145 at 100 ug/ml after 24 hrs. An outline of the steps: as §1
The subject of the next experiment is Burkholderia cepacia. The experiment is described as follows: Antibacterial activity against Burkholderia cepacia ATCC 25608 at 100 ug/ml after 24 hrs. An outline of the steps:
as §1

The subject of experiment [9] is Klebsiella pneumoniae. Put plainly: Antibacterial activity against Klebsiella pneumoniae ATCC 33495 at 100 ug/ml after 24 hrs. An outline of the steps: as §1
Experiment [10] has as its system Candida albicans. The experiment is described as follows: Potentiation of antifungal activity of imidazole against Candida albicans ATCC 38245 by broth microdilution assay. (In general: Dilution methods test growth across graded concentrations, often in twofold steps.)
The next experiment relates to Candida parapsilosis. Put plainly: Antifungal activity against Candida parapsilosis ATCC 12969 at 100 ug/ml after 48 hrs. An outline of the steps:
(§2)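 Yeasts and Aspergillus cultures were dispensed into 96-well plates and compound in DMSO was added (1% DMSO final). Plates were shaken orbitally and OD600 was read at start. After 48 h at 37 °C, humidified, OD600 was read again, and activity was calculated as the change in optical density.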

Experiment [11] has as its system Aspergillus fumigatus. The experiment is described as follows: Antifungal activity against Aspergillus fumigatus NRRL A1100 at 100 ug/ml after 48 hrs. The method in brief:
as §2

Experiment [12] deals with Aspergillus flavus. The experiment is described as follows: Antifungal activity against Aspergillus flavus NRRL A1120 at 100 ug/ml after 48 hrs. The method in brief: as §2
The subject of a further experiment is Candida tropicalis. Put plainly: Antifungal activity against Candida tropicalis ATCC 12968 at 100 ug/ml after 48 hrs. The method in brief: as §2
Experiment [13] relates to Pichia kudriavzevii. The experiment is described as follows: Antifungal activity against Candida krusei ATCC 27803 at 100 ug/ml after 48 hrs. An outline of the steps:
as §2

The test system of experiment [14] is Aspergillus flavus. The experiment is described as follows: Antifungal activity against Aspergillus flavus NRRL A1120 at 10 ug/ml after 48 hrs. An outline of the steps: as §2
The subject of another experiment is Nakaseomyces glabratus. Put plainly: Antifungal activity against Candida glabrata NRRL Y-65 at 100 ug/ml after 48 hrs. The method in brief:
as §2

Experiment [15] has as its system Candida albicans. Put plainly: Antifungal activity against Candida albicans ATCC 38245 at 100 ug/ml after 48 hrs. The method in brief:
as §2

Experiment [16] concerns Pichia kudriavzevii. Put plainly: Antifungal activity against Candida krusei ATCC 27803 at 10 ug/ml after 48 hrs. The method in brief: as §2
The test system of experiment [17] is Aspergillus fumigatus. Put plainly: Antifungal activity against Aspergillus fumigatus NRRL A1100 at 10 ug/ml after 48 hrs. An outline of the steps: as §2

SMILES strings stand for the structures. Active and inactive are the calls of the source. The calls are words filed in the database; no cut-off is given here.

Consider `NC(=O)c1cn(-c2ccc(F)cc2)c(Cc2ccccc2)cc1=O`, for which the inhibition entry (in the experiment with Escherichia coli [1]; with Acinetobacter baumannii [2]; with Staphylococcus aureus [3]; with Acinetobacter baumannii [4]; in experiment [5]; with Staphylococcus aureus [6]) was “inactive” each time. In addition, the inhibition entry with Enterobacter cloacae, with Klebsiella pneumoniae [7], in the experiment on Escherichia coli [8], in the experiment on Pseudomonas aeruginosa, in the experiment on Burkholderia cepacia and in the experiment on Klebsiella pneumoniae [9] was “inactive” throughout.

As for `C[C@@H](CC(=O)NC(=O)c1coc(Cc2ccccc2)cc1=O)C(=O)O`, the result with Candida albicans [10] was inactive. Moreover, the inhibition result (with Escherichia coli [1]; with Acinetobacter baumannii [2]; with Staphylococcus aureus [3]; in the experiment with Acinetobacter baumannii [4]; in [5]; in the experiment on Staphylococcus aureus [6]) was “inactive” throughout. In addition, the inhibition result in the experiment on Enterobacter cloacae, in the experiment on Klebsiella pneumoniae [7], in the experiment on Escherichia coli [8], with Pseudomonas aeruginosa, with Burkholderia cepacia and with Klebsiella pneumoniae [9] was “inactive” in each case.

Consider `COC(=O)[C@@H](C)CC(=O)NC(=O)c1coc(Cc2ccccc2)cc1=O`, for which, in the experiment with Candida albicans [10], the result was inactive.

For the molecule `COC(=O)c1coc(Cc2ccccc2)cc1=O`, in the experiment with Candida albicans [10], the outcome was inactive. Besides, the inhibition entry (with Escherichia coli [1]; in the experiment with Acinetobacter baumannii [2]; in the experiment with Staphylococcus aureus [3]; in the experiment with Acinetobacter baumannii [4]; in experiment [5]; in the experiment with Staphylococcus aureus [6]) was “inactive” in each case. For the same molecule, the inhibition result in the experiment on Enterobacter cloacae, with Klebsiella pneumoniae [7], in the experiment on Escherichia coli [8], with Pseudomonas aeruginosa, with Burkholderia cepacia and with Klebsiella pneumoniae [9] was “inactive” each time. Moreover, the inhibition entry with Candida parapsilosis, in the experiment with Aspergillus fumigatus [11], with Aspergillus flavus [12], with Candida tropicalis, in the experiment with Pichia kudriavzevii [13] and with Aspergillus flavus [14] was “Active” in each case. The inhibition entry in the experiment on Nakaseomyces glabratus and with Candida albicans [15] was “Active” in each case.

For the molecule `CCOC(=O)c1coc(-c2ccccc2)cc1=O`, the inhibition result in the experiment with Pichia kudriavzevii [16], with Candida parapsilosis, with Aspergillus fumigatus [11], in the experiment on Aspergillus flavus [12], with Candida tropicalis and in the experiment on Pichia kudriavzevii [13] was “Active” in each case. Also, the inhibition result in the experiment with Aspergillus flavus [14], in the experiment on Nakaseomyces glabratus, in the experiment with Candida albicans [15] and with Aspergillus fumigatus [17] was “Active” in each case.

Consider `NC(=O)c1coc(Cc2ccccc2)cc1=O`, for which the result in the experiment with Candida albicans [10] was inactive. In addition, the inhibition result (in the experiment with Escherichia coli [1]; in the experiment on Acinetobacter baumannii [2]; in the experiment on Staphylococcus aureus [3]; with Acinetobacter baumannii [4]; in [5]; with Staphylococcus aureus [6]) was “inactive” each time. Moreover, the inhibition entry with Enterobacter cloacae, with Klebsiella pneumoniae [7], with Escherichia coli [8], in the experiment on Pseudomonas aeruginosa, with Burkholderia cepacia and in the experiment with Klebsiella pneumoniae [9] was “inactive” throughout.

`C[C@@H](CC(=O)NC(=O)c1cn(-c2ccccc2)c(Cc2ccccc2)cc1=O)C(=O)O`: the inhibition entry (with Escherichia coli [1]; with Acinetobacter baumannii [2]; in the experiment with Staphylococcus aureus [3]; with Acinetobacter baumannii [4]; in experiment [5]; in the experiment with Staphylococcus aureus [6]) was “inactive” in each case. Besides, the inhibition entry in the experiment on Enterobacter cloacae, in the experiment on Klebsiella pneumoniae [7], in the experiment on Escherichia coli [8], in the experiment on Pseudomonas aeruginosa, in the experiment with Burkholderia cepacia and in the experiment on Klebsiella pneumoniae [9] was “inactive” throughout.
